We go through 20 molecules from ChEMBL document CHEMBL3352199, “Biological evaluation of halogenated thiazolo[3,2-a]pyrimidin-3-one carboxylic acid derivatives targeting the YycG histidine kinase” (Eur J Med Chem, 2014).

For data set [1], the system named is Staphylococcus epidermidis. Nature of the data set: Antimicrobial activity against Staphylococcus epidermidis ATCC 12228 after 12 to 16 hrs by broth micro-dilution method. Format: functional. An outline of the steps:
(§1)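 Broth micro-dilution in tubes per CLSI. Serial twofold dilutions in Mueller-Hinton broth, top final concentration 200. The inoculum was 6 h cultures adjusted to 0.5 McFarland. Incubated 37 °C 12–16 h. MIC is the lowest concentration with no visible growth by eye. Growth control (no drug) and sterility control (uninoculated broth) were included.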

A further data set has as its system Escherichia coli. Nature of the data set: Antimicrobial activity against Escherichia coli ATCC 25922 after 12 to 16 hrs by broth micro-dilution method. Format: functional. An outline of the steps: as §1
A short description of data set [2]: Hemolytic activity in human erythrocytes at 100 uM after 1 hr by spectrophotometry. Format: ADME, cell-based. Conditions: erythrocyte, 50 µM, in the assay text read “50 uM” for “100 uM”. An outline of the steps:
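Healthy human erythrocytes exposed to compounds. After incubation, centrifuged at 350 × g for 10 min, and hemolysis read as supernatant absorbance at 570 nm. DMSO (0.1%) served as negative control and Triton X-100 (1%) as positive control.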

Data set [3] concerns Staphylococcus epidermidis. Nature of the data set: Antimicrobial activity against Staphylococcus epidermidis ATCC 35984 after 12 to 16 hrs by broth micro-dilution method. Format: functional. An outline of the steps:
as §1

For the next data set, the system named is Shigella flexneri. Nature of the data set: Antimicrobial activity against Shigella flexneri 301 after 12 to 16 hrs by broth micro-dilution method. Format: functional. In short, it runs like this: as §1
Background: Dilution methods test growth across graded concentrations, often in twofold steps.

Data set [4] has as its system Staphylococcus epidermidis. Nature of the data set: Antibiofilm activity against Staphylococcus epidermidis ATCC 35984 at 50 uM after 18 hrs by crystal violet staining method. Format: functional, organism-based. In short, it runs like this:
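S. epidermidis ATCC35984 suspension seeded in microtiter wells, 37 °C 6 h to form young biofilm. PBS-washed ×4, then fresh TSB with graded compound dilutions, 37 °C 18 h. Washed, methanol-fixed 15 min, air-dried, crystal violet stained, OD570 read. Cut-off ODc = mean OD570 of negative control + 3×SD (0.28); triplicate.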

The test system of the next data set is Staphylococcus aureus. As to the kind of experiment: Antimicrobial activity against Staphylococcus aureus ATCC 25923 after 12 to 16 hrs by broth micro-dilution method. Format: functional. An outline of the steps:
as §1

Data set [5] is described as follows: Inhibition of recombinant YycG kinase HK domain autophosphorylation activity (unknown origin) expressed in Escherichia coli BL21 (DE3) preincubated for 30 mins by ATP-Luminescence assay. An outline of the steps: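 YycG HATPase_c + HisKA domains, expressed in E. coli BL21(DE3), purified on Ni-NTA. Protein at 0.13 mmol/L pre-incubated with serial compound dilutions in 40 mmol/L Tris pH 8.0, 20 mmol/L MgCl₂, 0.1 mg/mL BSA, 25 °C 30 min. ATP 4 mmol/L added, 30 min at 25 °C. Remaining ATP measured by Kinase-Glo luminescence. IC50 fitted from phosphorylation-inhibition rates.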

SMILES strings stand for the structures. ≈ marks a conversion by molar mass, not a printed value. Calls of active or inactive are those of the source.

As a reminder, the MIC is the lowest concentration that inhibits growth of the organism. A lower MIC goes with inhibition by little substance. With `CCOC(=O)C1=C(C)N=c2s/c(=C\c3ccc(OCC(=O)O)cc3)c(=O)n2C1c1ccc(Cl)cc1` (configuration not stated), the MIC in data set [1] was 200 µM (≈ 103 µg/mL); against Escherichia coli, > 200 µM; in data set [3], 200 µM (≈ 103 µg/mL); in the data set on Shigella flexneri, > 200 µM. Further, the Activity entry in data set [2] was “Non-toxic”. In addition, the outcome in data set [4] was inactive.
Consider `CCOC(=O)C1=C(c2ccccc2)N=c2s/c(=C\c3ccc(-c4cccc(C(=O)O)c4)o3)c(=O)n2C1c1ccc(F)cc1` (configuration not stated), for which the MIC was 6.25 µM (≈ 3.72 µg/mL) with Staphylococcus aureus; 3.12 µM (≈ 1.86 µg/mL) in data set [1]; > 200 µM in the data set on Escherichia coli; 6.25 µM (≈ 3.72 µg/mL) in data set [3]; > 200 µM against Shigella flexneri. Further, in data set [2], the Activity entry is recorded as “Non-toxic”. In addition, the result in data set [4] was Active.
Take `CCOC(=O)C1=C(c2ccccc2)N=c2s/c(=C\c3ccc(-c4cccc(C(=O)O)c4)o3)c(=O)n2C1c1ccc([N+](=O)[O-])cc1` (configuration not stated): the MIC is 25 µM (≈ 15.5 µg/mL) against Staphylococcus aureus; 3.12 µM (≈ 1.94 µg/mL) in data set [1]; > 200 µM in the data set on Escherichia coli; 1.56 µM (≈ 0.97 µg/mL) in data set [3]; > 200 µM against Shigella flexneri. In addition, the Activity entry in data set [2] is reported as “Non-toxic”. Further, the result in data set [4] was inactive.
The term IC50 denotes the concentration at which inhibition is half-maximal. As for `COc1ccc(C2C=C(c3ccccc3)N=c3s/c(=C\c4ccc(-c5cccc(C(=O)O)c5)o4)c(=O)n32)cc1` (configuration not stated), the MIC against Staphylococcus aureus was 6.25 µM (≈ 3.34 µg/mL); in data set [1] it was 6.25 µM (≈ 3.34 µg/mL); against Escherichia coli, > 200 µM; in data set [3] it was 1.56 µM (≈ 0.834 µg/mL); in the data set with Shigella flexneri, > 200 µM. Also, in data set [2], the Activity entry is “Non-toxic”. For the same molecule, the IC50 in data set [5] was 49.9 µM. For the same molecule, the outcome in data set [4] was inactive.
On to `Cc1nnc(SCC2=C(C(=O)O)N3C(=O)[C@@H](NC(=O)Cn4cnnn4)[C@H]3SC2)s1` [CEFAZOLIN], for which the minimum inhibitory concentration (MIC) (with Staphylococcus aureus; in data set [1]; in data set [3]) was 17.6 µM (≈ 8 µg/mL) throughout.
For the molecule `CCOC(=O)C1=C(c2ccccc2)N=c2s/c(=C\c3ccc(-c4ccc(C(=O)O)cc4)o3)c(=O)n2C1c1ccc(Cl)cc1` (configuration not stated), the MIC with Staphylococcus aureus is 6.25 µM (≈ 3.82 µg/mL); in data set [1], 3.12 µM (≈ 1.91 µg/mL); with Escherichia coli, > 200 µM; in data set [3], 6.25 µM (≈ 3.82 µg/mL); in the data set on Shigella flexneri, > 200 µM. In data set [2], the Activity result is given as “Non-toxic”. The result in data set [4] was Active.
For `O=C(O)c1cccc(-c2ccc(/C=c3\sc4n(c3=O)C(c3ccc(Cl)cc3)C=C(c3ccccc3)N=4)o2)c1` (configuration not stated), the minimal inhibitory concentration (MIC) in the data set on Staphylococcus aureus was 3.12 µM (≈ 1.68 µg/mL); in data set [1], 6.25 µM (≈ 3.37 µg/mL); against Escherichia coli it was > 200 µM; in data set [3] it was 1.56 µM (≈ 0.841 µg/mL); in the data set on Shigella flexneri, > 200 µM. The Activity result in data set [2] is on record as “Non-toxic”. Moreover, the IC50 in data set [5] is 55.6 µM. Further, the outcome in data set [4] was Active.
As for `CCOC(=O)C1=C(c2ccccc2)N=c2s/c(=C\c3ccc(-c4cccc(C(=O)O)c4)o3)c(=O)n2C1c1ccccc1` (configuration not stated), the MIC was 200 µM (≈ 115 µg/mL) in data set [1], > 200 µM in the data set on Escherichia coli, 200 µM (≈ 115 µg/mL) in data set [3] and > 200 µM against Shigella flexneri. The Activity result in data set [2] is reported as “Non-toxic”. For the same molecule, in data set [4], the outcome was inactive.
As to `CCOC(=O)C1=C(c2ccccc2)N=c2s/c(=C\c3ccc(-c4cccc(C(=O)O)c4)o3)c(=O)n2C1c1ccc2c(c1)OCO2` (configuration not stated), the minimum inhibitory concentration (MIC) against Staphylococcus aureus is 6.25 µM (≈ 3.88 µg/mL); in data set [1], 6.25 µM (≈ 3.88 µg/mL); against Escherichia coli it was > 200 µM; in data set [3], 6.25 µM (≈ 3.88 µg/mL); against Shigella flexneri it was > 200 µM. The Activity result in data set [2] is given as “Non-toxic”. For the same molecule, the IC50 in data set [5] was determined as 14 µM. Besides, the outcome in data set [4] was Active.
For `CCOC(=O)C1=C(c2ccccc2)N=c2s/c(=C\c3ccc(OCC(=O)O)c(OC)c3)c(=O)n2C1c1ccc(Cl)cc1` (configuration not stated), the MIC was 200 µM (≈ 121 µg/mL) in data set [1], > 200 µM against Escherichia coli, 200 µM (≈ 121 µg/mL) in data set [3] and > 200 µM against Shigella flexneri. Moreover, the result in data set [4] was inactive.
For `CCOC(=O)C1=C(c2ccccc2)N=c2s/c(=C\c3ccc(-c4ccc(C(=O)O)cc4)o3)c(=O)n2C1c1ccc(OC)cc1` (configuration not stated), the MIC in data set [1] was 6.25 µM (≈ 3.79 µg/mL); against Escherichia coli, > 200 µM; in data set [3], 6.25 µM (≈ 3.79 µg/mL); in the data set with Shigella flexneri, > 200 µM. Besides, the Activity entry in data set [2] is reported as “Non-toxic”. Also, the outcome in data set [4] was inactive.
With `CCOC(=O)C1=C(c2ccccc2)N=c2s/c(=C\c3ccc(-c4cccc(C(=O)O)c4)o3)c(=O)n2C1c1ccc(O)cc1` (configuration not stated), the MIC was 50 µM (≈ 29.6 µg/mL) in data set [1], > 200 µM against Escherichia coli, 50 µM (≈ 29.6 µg/mL) in data set [3] and > 200 µM with Shigella flexneri. Further, the Activity entry in data set [2] is reported as “Non-toxic”. In addition, the result in data set [4] was inactive.
On to `O=C(O)c1cccc(-c2ccc(/C=c3\sc4n(c3=O)C(c3ccc(F)cc3)C=C(c3ccccc3)N=4)o2)c1` (configuration not stated), for which the minimum inhibitory concentration (MIC) with Staphylococcus aureus is 6.25 µM (≈ 3.27 µg/mL); in data set [1], 3.12 µM (≈ 1.63 µg/mL); in the data set with Escherichia coli, > 200 µM; in data set [3], 6.25 µM (≈ 3.27 µg/mL); with Shigella flexneri, > 200 µM. The Activity entry in data set [2] is listed as “Non-toxic”. The result in data set [4] was Active.
For the molecule `CCOC(=O)C1=C(C)N=c2s/c(=C\c3ccc(OCC(=O)O)c(OC)c3)c(=O)n2C1c1ccc(OC)cc1` (configuration not stated), the minimal inhibitory concentration (MIC) was 50 µM (≈ 26.9 µg/mL) in data set [1], > 200 µM against Escherichia coli, 50 µM (≈ 26.9 µg/mL) in data set [3] and > 200 µM against Shigella flexneri. Besides, in data set [4], the outcome was inactive.
For `CCOC(=O)C1=C(c2ccccc2)N=c2s/c(=C\c3ccc(-c4cccc(C(=O)O)c4)o3)c(=O)n2C1c1ccc(Cl)cc1` (configuration not stated), the MIC in the data set on Staphylococcus aureus is 6.25 µM (≈ 3.82 µg/mL); in data set [1], 3.12 µM (≈ 1.91 µg/mL); against Escherichia coli it was > 200 µM; in data set [3], 1.56 µM (≈ 0.953 µg/mL); against Shigella flexneri, > 200 µM. In addition, the Activity entry in data set [2] is reported as “Non-toxic”. Moreover, the half-maximal inhibitory concentration (IC50) in data set [5] was determined as 12.7 µM. In addition, the result in data set [4] was Active.
On to `CCOC(=O)C1=C(C)N=c2s/c(=C\c3ccc(OCC(=O)O)cc3)c(=O)n2C1c1ccc(OC)cc1` (configuration not stated), for which the minimum inhibitory concentration (MIC) in data set [1] was 50 µM (≈ 25.4 µg/mL); in the data set on Escherichia coli it was > 200 µM; in data set [3] it was 50 µM (≈ 25.4 µg/mL); in the data set with Shigella flexneri it was > 200 µM. Also, the Activity entry in data set [2] is reported as “Non-toxic”. In data set [4], the result was inactive.
Turning to `CCOC(=O)C1=C(c2ccccc2)N=c2s/c(=C\c3ccc(-c4ccc(C(=O)O)cc4)o3)c(=O)n2C1c1ccc(F)cc1` (configuration not stated), the minimal inhibitory concentration (MIC) with Staphylococcus aureus is 6.25 µM (≈ 3.72 µg/mL); in data set [1], 6.25 µM (≈ 3.72 µg/mL); in the data set on Escherichia coli, > 200 µM; in data set [3], 6.25 µM (≈ 3.72 µg/mL); with Shigella flexneri, > 200 µM. Moreover, the Activity result in data set [2] is “Non-toxic”. Also, the outcome in data set [4] was Active.
As for `CCOC(=O)C1=C(c2ccccc2)N=c2s/c(=C\c3ccc(OCC(=O)O)cc3)c(=O)n2C1c1ccc(Cl)cc1` (configuration not stated), the MIC was 3.12 µM (≈ 1.8 µg/mL) in data set [1], > 200 µM with Escherichia coli, 3.12 µM (≈ 1.8 µg/mL) in data set [3] and > 200 µM with Shigella flexneri. The Activity result in data set [2] is “Non-toxic”. Further, in data set [4], the outcome was inactive.
As to `CCOC(=O)C1=C(C)N=c2s/c(=C\c3ccc(-c4cccc(C(=O)O)c4)o3)c(=O)n2C1c1ccc(OC)cc1` (configuration not stated), the MIC against Escherichia coli is > 200 µM; in data set [3] it was 6.25 µM (≈ 3.4 µg/mL); in the data set with Shigella flexneri, > 200 µM. In data set [2], the Activity result is on record as “Non-toxic”. Besides, in data set [4], the outcome was inactive.
For the molecule `CCOC(=O)C1=C(c2ccccc2)N=c2s/c(=C\c3ccc(-c4cccc(C(=O)O)c4)o3)c(=O)n2C1c1ccc(OC)cc1` (configuration not stated), the MIC in data set [1] is 3.12 µM (≈ 1.9 µg/mL); in the data set on Escherichia coli, > 200 µM; in data set [3], 3.12 µM (≈ 1.9 µg/mL); against Shigella flexneri, > 200 µM. Further, the Activity entry in data set [2] is given as “Non-toxic”. Also, the outcome in data set [4] was Active.
